Data set [1] deals with T1, ATP-dependent translocase ABCB1 (Homo sapiens, UniProt P08183). The experiment in a line: Inhibition of human ABCB1-mediated efflux transfected in HEK293 cells assessed as accumulation of fluorescent dye at 1 uM by calcein-AM dye based FACS analysis. The note with it: hek293, 1 µM. The data set is classed as cell-based. In outline:
(§1)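 The HEK293 cells, transfected with human ABCB1 (parental HEK293 as control), were trypsinized and resuspended in IMDM with 5% FCS. Calcein-AM was added to 3 × 10^5 cells in 4 mL, with or without test compound (single 1 μM or a concentration series) or 3 μM tariquidar. Fluorescence was read immediately by flow cytometry. Results are the mean ± SEM of at least three experiments.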

Data set [2] addresses T1, ATP-dependent translocase ABCB1. The data set is described as follows: Inhibition of human ABCB1-mediated efflux transfected in HEK293 cells assessed as accumulation of fluorescent dye by calcein-AM dye based FACS analysis. Format: cell-based. Summed up:
as §1

Data set [3] in a line: Cytotoxicity against HEK293 cells assessed as reduction in cell viability at 1 uM after 72 hrs by CCK8 assay. The data set is classed as toxicity, cell-based. The note with it: human, hek293, 72 h. (Formazan colour is commonly taken as a measure of viable cells.)
For data set [4], the target named is T1, ATP-dependent translocase ABCB1. The data set is described as follows: Inhibition of human ABCB1 transfected in HEK293 cells assessed as potentiation of doxorubicin-induced cytotoxicity by measuring doxorubicin resistance ratio at 100 nM after 72 hrs by CCK8 assay relative to parental HEK293 cells (reference value: 96). The data set is classed as cell-based. Particulars: hek293, 72 h, 0.1 µM; call rule not given here.

Data set [5] has the same target. The experiment in a line: Inhibition of human ABCB1 transfected in HEK293 cells assessed as potentiation of doxorubicin-induced cytotoxicity by measuring doxorubicin resistance ratio at 500 nM after 72 hrs by CCK8 assay relative to parental HEK293 cells (reference value: 96). Format: cell-based. The note with it: hek293, 72 h, 0.5 µM.
Data set [6] deals with Multidrug resistance-associated protein 1 (Homo sapiens, UniProt P33527). The data set is described as follows: Inhibition of human ABCC1 transfected in HEK293 cells assessed as potentiation of etoposide-induced cytotoxicity by measuring etoposide resistance ratio at 500 nM after 72 hrs by CCK8 assay relative to parental HEK293 cells (reference value: 350). Format: cell-based. The note with it: hek293, 72 h, 0.5 µM.
Chain of Multidrug resistance-associated protein 1 (P33527 whole entry): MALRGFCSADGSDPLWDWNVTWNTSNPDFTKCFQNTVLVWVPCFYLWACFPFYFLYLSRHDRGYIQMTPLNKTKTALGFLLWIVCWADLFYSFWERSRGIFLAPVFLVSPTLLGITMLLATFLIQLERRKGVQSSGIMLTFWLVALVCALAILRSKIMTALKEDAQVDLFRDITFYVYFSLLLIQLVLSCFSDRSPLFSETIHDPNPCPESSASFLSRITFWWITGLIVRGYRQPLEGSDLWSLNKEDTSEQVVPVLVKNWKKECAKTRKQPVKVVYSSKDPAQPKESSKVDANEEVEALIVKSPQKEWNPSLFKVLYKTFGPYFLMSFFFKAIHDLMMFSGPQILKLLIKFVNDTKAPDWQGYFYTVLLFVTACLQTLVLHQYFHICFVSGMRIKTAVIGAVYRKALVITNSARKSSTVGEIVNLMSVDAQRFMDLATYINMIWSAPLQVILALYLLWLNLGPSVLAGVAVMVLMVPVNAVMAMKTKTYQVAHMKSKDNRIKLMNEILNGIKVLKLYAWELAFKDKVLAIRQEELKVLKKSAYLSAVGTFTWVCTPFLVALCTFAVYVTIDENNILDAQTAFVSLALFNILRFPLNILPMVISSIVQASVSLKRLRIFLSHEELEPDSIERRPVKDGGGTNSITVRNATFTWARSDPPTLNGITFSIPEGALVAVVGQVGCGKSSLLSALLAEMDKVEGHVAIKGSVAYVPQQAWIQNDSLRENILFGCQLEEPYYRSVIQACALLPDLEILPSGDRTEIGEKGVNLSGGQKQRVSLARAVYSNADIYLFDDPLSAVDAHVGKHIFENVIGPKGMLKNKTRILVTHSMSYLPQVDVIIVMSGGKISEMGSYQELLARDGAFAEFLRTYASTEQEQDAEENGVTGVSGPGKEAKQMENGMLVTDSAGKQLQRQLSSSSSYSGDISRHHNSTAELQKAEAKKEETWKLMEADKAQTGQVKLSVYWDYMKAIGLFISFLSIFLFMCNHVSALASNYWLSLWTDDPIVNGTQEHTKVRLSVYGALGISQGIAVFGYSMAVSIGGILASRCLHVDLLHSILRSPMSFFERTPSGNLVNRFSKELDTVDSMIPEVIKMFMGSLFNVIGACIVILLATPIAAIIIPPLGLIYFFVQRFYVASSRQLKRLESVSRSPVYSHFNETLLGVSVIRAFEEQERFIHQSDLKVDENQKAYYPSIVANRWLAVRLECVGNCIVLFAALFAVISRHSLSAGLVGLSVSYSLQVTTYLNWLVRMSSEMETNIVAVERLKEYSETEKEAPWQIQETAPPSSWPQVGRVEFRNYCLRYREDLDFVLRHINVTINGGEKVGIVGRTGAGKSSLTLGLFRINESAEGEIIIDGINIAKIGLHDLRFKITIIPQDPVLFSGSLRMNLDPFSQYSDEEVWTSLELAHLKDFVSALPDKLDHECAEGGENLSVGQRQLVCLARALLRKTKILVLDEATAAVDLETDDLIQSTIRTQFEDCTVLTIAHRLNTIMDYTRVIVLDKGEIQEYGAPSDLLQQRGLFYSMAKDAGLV

In data set [7] the target is T1, ATP-dependent translocase ABCB1. The experiment in a line: Inhibition of ABCB1 in human NCI-ADR-RES cells assessed as reduction of calcein efflux at 1 uM by -based FACS analysis. The data set is classed as cell-based. Summed up: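 Trypsinized cells were resuspended in IMDM with 5% FCS. Calcein-AM was added to 3 × 10^5 cells in 4 mL IMDM, with or without 1 μM test compound or 3 μM tariquidar. Intracellular calcein fluorescence was read immediately by flow cytometry, with the drug-sensitive parental line run in parallel.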

The target is the same in data set [8]. The experiment in a line: Inhibition of ABCB1 in human NCI-ADR-RES cells assessed as potentiation of doxorubicin-induced cytotoxicity at 1 uM after 72 hrs by MTT assay. The data set is classed as cell-based. Summed up:
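The cells were kept in drug-free medium for 7 days. They were seeded at 5000 cells/well, allowed to attach for 24 h at 37 °C, then exposed to graded doxorubicin with or without 50–500 nM test compound or 1 μM tariquidar for a further 72 h. Viability was read by MTT. Results are means of at least three independent experiments.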

For data set [9] the target is unchanged. The data set is described as follows: Inhibition of ABCB1 in human KBV1 cells assessed as potentiation of doxorubicin-induced cytotoxicity by measuring doxorubicin resistance ratio at 200 nM after 72 hrs by MTT assay relative to parental KB-3-1 cells (reference value: 34). The data set is classed as cell-based. The note with it: kbv1, 72 h, 0.2 µM. Summed up: (§2)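 Cells were kept in drug-free DMEM with 10% FCS for 7 days before assay, then plated at 5000 cells/well for 24 h. Drug at various concentrations was added with a nontoxic fixed level of modulator for 72 h, and the read-out was MTT. IC50 came from fitted curves (≥3 experiments). RR = IC50 of the resistant line / IC50 of the parental line.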

Data set [10] shares this target. The data set is described as follows: Inhibition of ABCB1 in human KBV1 cells assessed as potentiation of doxorubicin-induced cytotoxicity by measuring doxorubicin resistance ratio at 100 nM after 72 hrs by MTT assay relative to parental KB-3-1 cells (reference value: 34). The note with it: kbv1, 72 h, 0.1 µM. Format: cell-based. Summed up:
as §2

The target is the same in data set [11]. The data set is described as follows: Inhibition of ABCB1 in human KBV1 cells assessed as potentiation of doxorubicin-induced cytotoxicity by measuring doxorubicin resistance ratio at 50 nM after 72 hrs by MTT assay relative to parental KB-3-1 cells (reference value: 34). The data set is classed as cell-based. Particulars: kbv1, 72 h, 0.05 µM. Summed up:
as §2

The target is the same in data set [12]. The experiment in a line: Inhibition of ABCB1 in human KBV1 cells assessed as potentiation of colchicine-induced cytotoxicity by measuring colchicine resistance ratio at 100 nM after 72 hrs by MTT assay relative to parental KB-3-1 cells (reference value: 55). Format: cell-based. The note with it: kbv1, 72 h, 0.1 µM. Summed up: as §2
Data set [13] has the same target. The data set is described as follows: Inhibition of ABCB1 in human KBV1 cells assessed as potentiation of colchicine-induced cytotoxicity by measuring colchicine resistance ratio at 50 nM after 72 hrs by MTT assay relative to parental KB-3-1 cells (reference value: 55). Format: cell-based. The note with it: kbv1, 72 h, 0.05 µM. In outline:
as §2

The target is the same in data set [14]. The data set is described as follows: Inhibition of ABCB1 in human KBV1 cells assessed as potentiation of vincristine-induced cytotoxicity by measuring vincristine resistance ratio at 100 nM after 72 hrs by MTT assay relative to parental KB-3-1 cells (reference value: 356). The data set is classed as cell-based. The note with it: kbv1, 72 h, 0.1 µM. Summed up: as §2

For data set [15] the target is unchanged. The experiment in a line: Inhibition of ABCB1 in human NCI-ADR-RES cells assessed as potentiation of doxorubicin-induced cytotoxicity by measuring doxorubicin resistance ratio at 200 nM after 72 hrs by MTT assay relative to parental OVCAR8 cells (reference value: 46). The note with it: ovcar-8, 72 h, 0.2 µM. Format: cell-based. Summed up:
as §2

For data set [16] the target is unchanged. The experiment in a line: Inhibition of ABCB1 in human NCI-ADR-RES cells assessed as potentiation of doxorubicin-induced cytotoxicity by measuring doxorubicin resistance ratio at 50 nM after 72 hrs by MTT assay relative to parental OVCAR8 cells (reference value: 46). The data set is classed as cell-based. The note with it: ovcar-8, 72 h, 0.05 µM. In outline: as §2

Data set [17] shares this target. The data set is described as follows: Inhibition of ABCB1 in human NCI-ADR-RES cells assessed as potentiation of colchicine-induced cytotoxicity by measuring colchicine resistance ratio at 100 nM after 72 hrs by MTT assay relative to parental OVCAR8 cells (reference value: 59). The data set is classed as cell-based. The note with it: ovcar-8, 72 h, 0.1 µM. In outline: as §2

Data set [18] has the same target. The data set is described as follows: Inhibition of ABCB1 in human NCI-ADR-RES cells assessed as potentiation of vincristine-induced cytotoxicity by measuring vincristine resistance ratio at 500 nM after 72 hrs by MTT assay relative to parental OVCAR8 cells (reference value: 435). The data set is classed as cell-based. The note with it: ovcar-8, 72 h, 0.5 µM. Summed up: as §2

The subject of data set [19] is KB 3-1. The data set is described as follows: Induction of apoptosis in human KB-3-1 cells assessed as early apoptotic cells at 1 uM after 48 hrs by Annexin V-FITC/propidium iodide staining based FACS analysis (reference value: 5.1%). The data set is classed as functional.
For data set [20], the system named is KB 3-1. The experiment in a line: Induction of apoptosis in human KB-3-1 cells assessed as late apoptotic cells at 1 uM after 48 hrs by Annexin V-FITC/propidium iodide staining based FACS analysis (reference value: 5.8%). Format: functional. On the technique in general: In flow cytometry, cells or beads pass a laser one at a time.
Data set [21] relates to KB-V1. The experiment in a line: Induction of apoptosis in human KBV1 cells assessed as early apoptotic cells at 1 uM after 48 hrs by Annexin V-FITC/propidium iodide staining based FACS analysis (reference value: 5.3%). Format: functional.
The subject of data set [22] is KB-V1. The experiment in a line: Induction of apoptosis in human KBV1 cells assessed as necrotic cells at 1 uM after 48 hrs by Annexin V-FITC/propidium iodide staining based FACS analysis (reference value: 1%). The data set is classed as functional.
The target in data set [23] is T1, ATP-dependent translocase ABCB1. The experiment in a line: Binding affinity to Vanadate-sensitive ABCB1 (unknown origin).

We go through one compound from ChEMBL document CHEMBL3867440, “Hernandezine, a Bisbenzylisoquinoline Alkaloid with Selective Inhibitory Activity against Multidrug-Resistance-Linked ATP-Binding Cassette Drug Transporter ABCB1” (J Nat Prod, 2016).

T1 sequence (P08183 whole entry): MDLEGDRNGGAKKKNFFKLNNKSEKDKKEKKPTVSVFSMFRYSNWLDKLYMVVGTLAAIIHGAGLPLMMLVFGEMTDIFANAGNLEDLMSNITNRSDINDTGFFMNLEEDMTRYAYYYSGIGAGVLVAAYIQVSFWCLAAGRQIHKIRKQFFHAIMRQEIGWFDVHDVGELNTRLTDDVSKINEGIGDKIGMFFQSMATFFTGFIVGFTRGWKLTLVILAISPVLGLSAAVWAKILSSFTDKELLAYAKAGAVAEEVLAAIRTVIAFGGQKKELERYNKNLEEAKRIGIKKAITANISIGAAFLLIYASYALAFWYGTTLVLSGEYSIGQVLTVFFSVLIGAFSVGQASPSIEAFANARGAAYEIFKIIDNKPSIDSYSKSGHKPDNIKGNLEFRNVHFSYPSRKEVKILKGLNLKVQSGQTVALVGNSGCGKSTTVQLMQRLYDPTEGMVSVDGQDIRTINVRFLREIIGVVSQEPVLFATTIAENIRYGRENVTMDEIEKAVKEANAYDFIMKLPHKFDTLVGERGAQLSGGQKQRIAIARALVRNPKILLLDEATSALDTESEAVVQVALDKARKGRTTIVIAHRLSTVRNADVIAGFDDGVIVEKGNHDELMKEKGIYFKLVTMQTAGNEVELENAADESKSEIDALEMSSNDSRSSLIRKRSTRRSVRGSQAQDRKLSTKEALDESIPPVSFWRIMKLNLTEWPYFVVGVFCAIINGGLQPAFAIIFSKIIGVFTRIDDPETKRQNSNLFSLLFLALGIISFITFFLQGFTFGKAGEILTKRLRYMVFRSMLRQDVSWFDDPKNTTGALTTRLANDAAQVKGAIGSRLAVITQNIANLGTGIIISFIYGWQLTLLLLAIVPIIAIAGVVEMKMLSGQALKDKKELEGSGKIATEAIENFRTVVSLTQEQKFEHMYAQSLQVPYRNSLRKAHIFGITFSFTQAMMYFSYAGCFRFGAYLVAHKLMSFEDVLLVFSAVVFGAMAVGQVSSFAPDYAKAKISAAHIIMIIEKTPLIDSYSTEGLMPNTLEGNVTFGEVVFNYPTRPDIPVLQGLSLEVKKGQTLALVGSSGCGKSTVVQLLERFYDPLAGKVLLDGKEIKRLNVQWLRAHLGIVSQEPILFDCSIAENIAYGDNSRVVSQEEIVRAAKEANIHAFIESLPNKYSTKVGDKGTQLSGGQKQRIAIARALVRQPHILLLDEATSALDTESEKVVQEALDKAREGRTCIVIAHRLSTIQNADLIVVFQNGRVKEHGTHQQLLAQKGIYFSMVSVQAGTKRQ

Regarding `COc1ccc2cc1Oc1ccc(cc1)C[C@H]1c3cc(c(OC)cc3CCN1C)Oc1c(OC)c(OC)c(OC)c3c1[C@H](C2)N(C)CC3` [HERNANDEZINE], the “inhibition (INH)” value is given as “Active” in data set [1]; “Dose-dependent effect” in data set [2] (human, hek293); “Active” in data set [7]; “Active” in data set [8]. Besides, in data set [2], the IC50 (as a rule, the point on the concentration scale where inhibition reaches its midpoint) was 300 nM. Further, the Activity entry in data set [3] is listed as “Non-Toxic”; in the data set on KB 3-1 [19], 6.6%; in the data set on KB 3-1 [20], 4.4%; in the data set on KB-V1 [21] it was 4.7%; in the data set with KB-V1 [22], 1%. Moreover, the Ratio in data set [4] is listed as 11; in [5], 7; in [6] it was 547; in data set [9], 2; in data set [10] it was 5; in data set [11] it was 9. The Ratio in [12] is on record as 21; in data set [13], 31; in data set [14], 169; in data set [15], 5; in [16] it was 26; in data set [17] it was 23. The Ratio in data set [18] worked out at 19. Moreover, the affinity in data set [23], expressed as Ki, was 20 nM.
